What is called IC50 is the point on the concentration scale where inhibition reaches its midpoint. Read a low IC50 as greater potency in that assay.

16 molecules from ChEMBL document CHEMBL3414442, “Synthesis and biological evaluation of 2,4-diaminopyrimidines as selective Aurora A kinase inhibitors” (Eur J Med Chem, 2015) can be followed below.

One test relates to HepG2. As to the kind of experiment: Cytotoxicity against human HepG2 cells after 48 hrs by MTT assay. It is filed as functional, cell-based. To be noted: HepG2, 48 h. An outline of the steps: (§1)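 Cells were grown at 37 °C in 5% CO2, plated and left to attach for 4–6 h, then exposed to five concentrations (dissolved in saline) in quadruplicate wells for 48 h. MTT was added for 4 h, formazan was dissolved in DMSO, and A490 was read. IC50 was taken from a log plot of percent of control versus concentration, as the mean of three independent experiments.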
(Tetrazolium dyes change colour on reduction, which living cells bring about.)

Test [1] can be described thus: Cytotoxicity against human HCT8 cells after 48 hrs by MTT assay. It is filed as functional, cell-based. To be noted: HCT-8, 48 h. An outline of the steps:
as §1

For a further test, the system named is A549. As to the kind of experiment: Cytotoxicity against human A549 cells after 48 hrs by MTT assay. The format is functional, cell-based. Particulars: A549, 48 h. An outline of the steps: as §1
For test [2], the system named is HeLa. The test is described as follows: Cytotoxicity against human HeLa cells after 48 hrs by MTT assay. It is filed as functional, cell-based. An outline of the steps: as §1
In a further test the target is T1, Aurora kinase A (Homo sapiens, UniProt O14965).
T1 sequence (O14965 whole entry): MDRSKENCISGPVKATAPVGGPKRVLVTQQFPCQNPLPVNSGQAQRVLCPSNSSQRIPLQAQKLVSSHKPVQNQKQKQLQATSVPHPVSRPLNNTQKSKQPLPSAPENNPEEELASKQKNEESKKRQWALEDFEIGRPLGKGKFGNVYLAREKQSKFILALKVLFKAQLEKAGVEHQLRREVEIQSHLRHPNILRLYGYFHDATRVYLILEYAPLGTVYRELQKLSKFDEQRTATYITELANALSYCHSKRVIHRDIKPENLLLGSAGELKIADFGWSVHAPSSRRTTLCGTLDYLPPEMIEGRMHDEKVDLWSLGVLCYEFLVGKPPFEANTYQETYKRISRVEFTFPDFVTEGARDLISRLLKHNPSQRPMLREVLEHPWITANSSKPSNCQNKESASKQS
As to the kind of experiment: Inhibition of Aurora A in human HeLa cells after 12 hrs by ELISA method. The format is cell-based. For orientation: An ELISA detects its analyte on a solid surface through an enzyme-linked reagent.

Test [3] concerns the target T2, Aurora kinase B (Homo sapiens, UniProt Q96GD4). The test is described as follows: Inhibition of Aurora B in human HeLa cells after 12 hrs by Western blot method. The format is cell-based. An outline of the steps:
(§2)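 HeLa cells were treated for 12 h at 10, 25 or 50 nM. They were washed in PBS and lysed in Tris-HCl pH 7.5 buffer with EDTA, NaCl, PMSF and 1% SDS, then boiled for 10 min. Proteins were separated, blotted onto nitrocellulose and probed with antibodies against Aurora A or Aurora B.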
Background: Immunoblotting shows a protein as a band on a membrane.

In test [4] the target is T3, Aurora kinase A (Homo sapiens) (UniProt O14965).
T3 sequence (whole entry): T1 sequence (O14965 whole entry)
The test is described as follows: Inhibition of Aurora A in human HeLa cells after 12 hrs by Western blot method. It is filed as cell-based. An outline of the steps: as §2

Test [5] deals with T2, Aurora kinase B. As to the kind of experiment: Inhibition of Aurora B in human HeLa cells after 12 hrs by ELISA method. The format is cell-based.
The subject of test [6] is HeLa. As to the kind of experiment: Selectivity index, ratio of IC50 for Aurora B in human HeLa cells to IC50 for Aurora A in human HeLa cells. It is filed as cell-based.
The subject of test [7] is HeLa. As to the kind of experiment: Induction of cell cycle arrest in human HeLa cells assessed as accumulation at G1 phase at 2 uM after 12 hrs by propidium iodide staining based flow cytometry (reference value: 73%). It is filed as functional.
Test [8] deals with HeLa. The test is described as follows: Induction of cell cycle arrest in human HeLa cells assessed as accumulation at G1 phase at 5 uM after 12 hrs by propidium iodide staining based flow cytometry (reference value: 73%). The format is functional.
In test [9] the test system is HeLa. As to the kind of experiment: Induction of cell cycle arrest in human HeLa cells assessed as accumulation at G2/M phase at 5 uM after 12 hrs by propidium iodide staining based flow cytometry (reference value: 10.2%). The format is functional.
Test [10] deals with HeLa. As to the kind of experiment: Induction of cell cycle arrest in human HeLa cells assessed as accumulation at S phase at 2 uM after 12 hrs by propidium iodide staining based flow cytometry (reference value: 16.6%). The format is functional.
Test [11] has as its system HeLa. As to the kind of experiment: Induction of cell cycle arrest in human HeLa cells assessed as accumulation at S phase at 5 uM after 12 hrs by propidium iodide staining based flow cytometry (reference value: 16.6%). It is filed as functional.
Test [12] concerns the target T3, Aurora kinase A (Homo sapiens). The test is described as follows: Inhibition of Aurora A in human HeLa cells at. The format is cell-based.
The subject of test [13] is HeLa. As to the kind of experiment: Increase in cyclin B1 protein expression in human HeLa cells at 100 nM by Western blot method. The format is functional, cell-based. An outline of the steps:
(§3)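 Lysates were boiled for 10 min and centrifuged. Proteins were separated, transferred to nitrocellulose, probed for cyclin B1 with antibodies and developed.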

Test [14] concerns the target T3, Aurora kinase A (Homo sapiens). The test is described as follows: Inhibition of Aurora A in human HeLa cells at >10 nM after 12 hrs by ELISA method. The format is cell-based. An outline of the steps: (§4)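 HeLa cells were treated for 12 h. A sandwich ELISA used plates coated with anti-human Aurora A or B antibody and an HRP-labelled detection antibody. TMB substrate was added, the reaction was stopped with sulphuric acid, and absorbance was read at 450 nm.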

The subject of test [15] is HeLa. The test is described as follows: Induction of cell cycle arrest in human HeLa cells assessed as accumulation at G2/M phase at 2 uM after 12 hrs by propidium iodide staining based flow cytometry (reference value: 10.2%). It is filed as functional.
Test [16] relates to HeLa. As to the kind of experiment: Increase in cyclin B1 protein expression in human HeLa cells at 500 nM by Western blot method. It is filed as functional, cell-based. An outline of the steps: as §3
The test system of test [17] is HeLa. The test is described as follows: Induction of cell cycle arrest in human HeLa cells assessed as accumulation at G2/M phase after 12 hrs by propidium iodide staining based flow cytometry. It is filed as functional.
Test [18] addresses T2, Aurora kinase B. The test is described as follows: Inhibition of Aurora B in human HeLa cells at >10 nM after 12 hrs by ELISA method. It is filed as cell-based. An outline of the steps: as §4
Test [19] deals with T2, Aurora kinase B. As to the kind of experiment: Inhibition of Aurora B in human HeLa cells at. It is filed as cell-based.

The source made the active and inactive calls. No cut-off for these calls is given here.

T2 sequence (Q96GD4 whole entry): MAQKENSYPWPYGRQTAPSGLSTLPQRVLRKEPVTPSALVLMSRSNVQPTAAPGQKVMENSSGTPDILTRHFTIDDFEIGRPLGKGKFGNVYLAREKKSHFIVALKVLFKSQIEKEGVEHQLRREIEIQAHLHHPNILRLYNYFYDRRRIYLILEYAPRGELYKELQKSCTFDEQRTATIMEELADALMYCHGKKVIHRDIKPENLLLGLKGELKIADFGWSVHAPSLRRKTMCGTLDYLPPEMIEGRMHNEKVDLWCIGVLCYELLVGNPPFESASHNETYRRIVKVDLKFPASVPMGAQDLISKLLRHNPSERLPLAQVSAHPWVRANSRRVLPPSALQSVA

For `CN1CCN(c2ccc(Nc3ncc(N)c(NC4CCCC4)n3)cc2)CC1`, the IC50 in the test with HepG2 worked out at 18.5 µM; in [1], 4.2 µM; in the test with A549 it was 27 µM; in the test on HeLa [2] it was 9.7 µM.

`CCCNc1nc(Nc2ccc(N3CCOCC3)cc2)ncc1F`: the IC50 with HepG2 was found to be 20 µM; in [1], 73.9 µM; with A549, 8.8 µM; in the test on HeLa [2], 7.3 µM.

Consider `CN1CCN(c2ccc(Nc3ncc(F)c(NC4CCCC4)n3)cc2)CC1`, for which the IC50 was 25 µM in the test on HepG2, 29 µM in [1], 37.2 µM with A549 and 20 µM in the test on HeLa [2].

On to `CCCNc1nc(Nc2ccc(N3CCN(C)CC3)cc2)ncc1F`, for which the IC50 with HepG2 is 35 µM; in test [1], 50 µM; with A549, 5.1 µM; in the test with HeLa [2], 14.2 µM.

`CN1CCC(NC(=O)c2ccc(Nc3ncc(F)c(NC4CCCC4)n3)cc2)CC1`: the IC50 turned out to be 10 µM with HepG2, 16 µM in [1], 10.3 µM in the test with A549 and 45.5 µM in the test on HeLa [2].

Take `O=[N+]([O-])c1cnc(Nc2ccc(N3CCOCC3)cc2)nc1NC1CCCC1`: the IC50 with HepG2 was 21.9 µM; in test [1], 20 µM; in the test with A549, 63.7 µM; in the test with HeLa [2], 36.4 µM.

Consider `COc1cc(C(=O)NC2CCN(C)CC2)ccc1Nc1ncc(F)c(NC2CCCC2)n1`, for which the half-inhibitory concentration (IC50) against Aurora kinase A was found to be 43 nM; in the test on HepG2, 4.5 µM; against Aurora kinase B [5], 395 nM; in test [1] it was 2.1 µM; in the test with A549 it was 2.1 µM; in the test on HeLa [2], 2.2 µM. In addition, the inhibition result (at Aurora kinase B [3]; in [4]) was “Dose-dependent effect” in each case. In addition, the Ratio IC50 in the test on HeLa [6] is 9.

Turning to `CN1CCN(c2ccc(Nc3ncc([N+](=O)[O-])c(NC4CCCC4)n3)cc2)CC1`, the IC50 in the test on HepG2 amounted to 5.2 µM; in test [1], 53.7 µM; with A549, 4.6 µM; in the test with HeLa [2], 3.8 µM.

For the molecule `COc1cc(C(=O)NC2CCN(C)CC2)ccc1Nc1ncc(Cl)c(NC2CCCC2)n1`, the IC50 in the test with HepG2 turned out to be 9.3 µM; in test [1], 4.4 µM; in the test on A549 it was 5.3 µM; with HeLa [2], 2.7 µM.

On to `CN1CCC(NC(=O)c2ccc(Nc3ncc(Cl)c(NC4CCCC4)n3)cc2)CC1`, for which the IC50 in the test with HepG2 came out at 2.2 µM; in [1], 4.6 µM; in the test on A549 it was 1.8 µM; in the test on HeLa [2], 1.5 µM.

Take `CN1CCC(NC(=O)c2ccc(Nc3ncc(Br)c(NC4CCCC4)n3)cc2)CC1`: the IC50 against Aurora kinase A came out at 12 nM; in the test with HepG2, 2.4 µM; at Aurora kinase B [5], 430 nM; in test [1] it was 3.6 µM; in the test with A549, 0.5 µM; with HeLa [2], 0.9 µM. For the same molecule, the inhibition entry (on Aurora kinase B [3]; in test [4]) was “Dose-dependent effect” throughout. The Activity in the test on HeLa [7] is 56.2%; in the test with HeLa [8], 50.5%; with HeLa [9] it was 43.5%; in the test on HeLa [10], 10.6%; with HeLa [11], 6%; with HeLa [15], 33.2%. Moreover, the Activity entry with HeLa [17] is “Dose-dependent effect”. Also, in the test with HeLa [6], the Ratio IC50 is 35. Also, the inhibition entry (in [12]; at Aurora kinase B [19]) was “inactive” each time. In addition, the inhibition entry (with HeLa [13]; in test [14]; in the test on HeLa [16]; on Aurora kinase B [18]) was “Active” throughout.

In the case of `Cc1cc(Nc2cc(N3CCN(C)CC3)nc(Sc3ccc(NC(=O)C4CC4)cc3)n2)n[nH]1` [TOZASERTIB], the IC50 in the test on HepG2 is 63.4 µM; in [1] it was 44.6 µM; with A549 it was 19.4 µM; with HeLa [2], 27.3 µM.

With `Fc1cnc(Nc2ccc(N3CCOCC3)cc2)nc1NC1CC1`, the IC50 is 33 µM in the test with HepG2, 40.3 µM in test [1], 8.7 µM in the test on A549 and 6 µM in the test on HeLa [2].

For the molecule `CN1CCC(NC(=O)c2ccc(Nc3ncc([N+](=O)[O-])c(NC4CCCC4)n3)cc2)CC1`, the IC50 with HepG2 turned out to be 5.8 µM; in [1], 15.6 µM; in the test with A549, 42.3 µM; in the test with HeLa [2], 21.7 µM.

With `COc1cc(C(=O)NC2CCN(C)CC2)ccc1Nc1ncc(Br)c(NC2CCCC2)n1`, the IC50 stood at 4.9 µM with HepG2, 12 µM in [1], 2.5 µM in the test on A549 and 3.5 µM in the test with HeLa [2].

As to `Fc1cnc(Nc2ccc(N3CCOCC3)cc2)nc1NC1CCCC1`, the IC50 with HepG2 came out at 36.5 µM; in test [1] it was 24 µM; in the test on A549, 17.3 µM; with HeLa [2], 31.4 µM.
